Measurements: ChEMBL document CHEMBL4265991 (Bioorg Med Chem, 2018)
≈ marks a conversion by molar mass, not a printed value.

Key:
[1] = Drug level in DTT containing buffer treated with 3-((5-Phenyl-1,3,4-oxadiazol-2-yl)thio)benzo[b]thiophene-1,1-dioxide by LC-MS analysis; type: physicochemical
[2] = test system: Cryptococcus neoformans; assay: Antifungal activity against Cryptococcus neoformans after 24 hrs by two fold serial dilution method
[3] = Drug metabolism in DTT containing buffer assessed as formation of 5-phenyl-1,3,4-oxadiazole-2-thiol by LC-MS analysis; type: physicochemical
[4] = Cytotoxicity against human HepG2 cells after 24 hrs by resazurin dye-based fluorescence analysis; type: cell-based
In short: (§1)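 Cells seeded at 3000 per well in DMEM with 10% FBS. Compound […], applied as a 2-fold dilution series mixed directly with the cells. Incubated 24 h at 37 °C in 5% CO2, then 10 µM resazurin was added for 3 h. Fluorescence read at ex/em 560/590 nm. DMSO served as negative control.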

[5] = target: Inosine-5'-monophosphate dehydrogenase 1 (Homo sapiens, UniProt P20839); assay: Inhibition of recombinant human His-tagged IMPDH1 expressed in Escherichia coli BL21 (DE3) using IMP as substrate in presence of NAD
In short: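 His-tag-cleaved human IMPDH from E. coli BL21(DE3) pLysS at 0.2 µM. NAD 100 µM, IMP 125 µM; reaction started with IMP. NADH followed at 340 nm. Compounds tested 30 to 0.93 µM. IC50 from variable-slope fit normalized to no-inhibitor and 20 µM MPA controls; n ≥ 3.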

[6] = test system: Candida albicans; assay: Antifungal activity against Candida albicans after 24 hrs by OD530 reading based two fold serial dilution method
[7] = Cytotoxicity against HEK293 cells after 24 hrs by resazurin dye-based fluorescence analysis; type: cell-based; details: human; in short: as §1
[8] = target: Inosine-5'-monophosphate dehydrogenase 2 (Homo sapiens, UniProt P12268); assay: Inhibition of recombinant human His-tagged IMPDH2 expressed in Escherichia coli BL21 (DE3) using IMP as substrate in presence of NAD
[9] = target: Inosine-5'-monophosphate dehydrogenase (Cryptococcus neoformans var. neoformans serotype D (strain JEC21 /ATCC MYA-565) (Filobasidiella neoformans), UniProt Q5KP44); assay: Inhibition of recombinant Cryptococcus neoformans His-tagged IMPDH expressed in Escherichia coli BL21 (DE3) using IMP as substrate in presence of NAD
In short: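 Recombinant C. neoformans IMPDH (E. coli BL21(DE3) pLysS) at 0.2 µM. IMP and NAD each 500 µM; reaction started with IMP. NADH followed at 340 nm. Compounds tested 20 to 0.02 µM. % activity normalized to no-inhibitor and 20 µM MPA controls, fitted by variable-slope dose-response; n ≥ 3.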

Sequence of Inosine-5'-monophosphate dehydrogenase 1 (P20839 whole entry): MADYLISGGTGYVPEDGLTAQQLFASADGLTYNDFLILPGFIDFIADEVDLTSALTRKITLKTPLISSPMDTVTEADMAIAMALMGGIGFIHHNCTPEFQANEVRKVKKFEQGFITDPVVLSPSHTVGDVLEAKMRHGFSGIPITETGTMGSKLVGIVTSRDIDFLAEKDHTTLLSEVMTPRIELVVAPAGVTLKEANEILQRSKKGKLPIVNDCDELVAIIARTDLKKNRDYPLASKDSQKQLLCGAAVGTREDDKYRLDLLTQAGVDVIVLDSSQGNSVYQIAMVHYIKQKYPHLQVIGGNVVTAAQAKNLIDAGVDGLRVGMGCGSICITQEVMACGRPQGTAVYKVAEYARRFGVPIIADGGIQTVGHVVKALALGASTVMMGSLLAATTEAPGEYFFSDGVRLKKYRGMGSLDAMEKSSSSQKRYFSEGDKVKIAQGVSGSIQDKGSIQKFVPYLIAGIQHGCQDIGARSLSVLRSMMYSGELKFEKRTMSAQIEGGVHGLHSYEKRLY
Sequence of Inosine-5'-monophosphate dehydrogenase (Q5KP44 whole entry): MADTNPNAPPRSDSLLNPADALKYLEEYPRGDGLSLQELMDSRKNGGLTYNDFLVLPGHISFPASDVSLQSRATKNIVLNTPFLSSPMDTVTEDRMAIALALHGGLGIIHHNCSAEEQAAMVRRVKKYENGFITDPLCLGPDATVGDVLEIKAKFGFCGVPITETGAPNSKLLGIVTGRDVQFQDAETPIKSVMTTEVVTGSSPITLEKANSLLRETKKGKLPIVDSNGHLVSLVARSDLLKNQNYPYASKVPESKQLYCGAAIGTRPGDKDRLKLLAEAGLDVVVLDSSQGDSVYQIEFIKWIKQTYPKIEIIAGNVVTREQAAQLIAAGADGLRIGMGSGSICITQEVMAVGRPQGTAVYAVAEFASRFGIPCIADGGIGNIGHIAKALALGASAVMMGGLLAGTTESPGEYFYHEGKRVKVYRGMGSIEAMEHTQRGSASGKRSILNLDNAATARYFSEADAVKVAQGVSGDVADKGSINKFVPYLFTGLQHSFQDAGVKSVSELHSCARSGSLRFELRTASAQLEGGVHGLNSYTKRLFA

SMILES	Drug metabolism [1]	MIC [2] [µM]	Drug metabolism [3]	CC50 at 24 h [4] [µM]	IC50 [5] [µM]	MIC [6] [µM]	CC50 at 24 h [7] [µM]	IC50 [8] [µM]	IC50 [9] [µM]
S=c1[nH]nc(-c2ccccc2)o1	Metabolite_Detected	–	–	–	–	–	–	–	–
O=S1(=O)C=C(Sc2nnc(-c3ccccc3)o2)c2ccccc21	–	6 (≈ 2.05 µg/mL)	Metabolite_Detected	20	5.6	6 (≈ 2.05 µg/mL)	3	2.1	0.37
O=S1(=O)C=C(Sc2nnc(-c3ccncc3)o2)c2ccccc21	–	9 (≈ 3.09 µg/mL)	–	17	8.6	6 (≈ 2.06 µg/mL)	4	2.1	0.76
O=S1(=O)C=C(Sc2nnc(-c3ccc(Cl)cc3)o2)c2ccccc21	–	16 (≈ 6.03 µg/mL)	–	22	11.1	167 (≈ 62.9 µg/mL)	3	1.5	0.49
COc1ccc(-c2nnc(SC3=CS(=O)(=O)c4ccccc43)o2)cc1	–	172 (≈ 64.1 µg/mL)	–	22	> 30	172 (≈ 64.1 µg/mL)	2	> 30	1.7
Cc1ccc(-c2nnc(SC3=CS(=O)(=O)c4ccccc43)o2)cc1	–	22 (≈ 7.84 µg/mL)	–	31	20.3	90 (≈ 32.1 µg/mL)	3	5.7	0.41
COC(=O)c1ccc(-c2nnc(SC3=CS(=O)(=O)c4ccccc43)o2)cc1	–	60 (≈ 24 µg/mL)	–	18	> 30	> 160	4	> 30	0.34
COc1cccc(-c2nnc(SC3=CS(=O)(=O)c4ccccc43)o2)c1	–	8 (≈ 2.98 µg/mL)	–	20	4.3	172 (≈ 64.1 µg/mL)	3	1.2	0.15
O=S1(=O)C=C(Sc2nnc(-c3ccccn3)o2)c2ccccc21	–	6 (≈ 2.06 µg/mL)	–	24	13.2	4 (≈ 1.37 µg/mL)	5	4.2	1.06
O=S1(=O)C=C(Sc2nnc(-c3cccc(Cl)c3)o2)c2ccccc21	–	6 (≈ 2.26 µg/mL)	–	27	10.1	167 (≈ 62.9 µg/mL)	6	1.6	0.4
COc1ccccc1-c1nnc(SC2=CS(=O)(=O)c3ccccc32)o1	–	64 (≈ 23.8 µg/mL)	–	16	9.9	172 (≈ 64.1 µg/mL)	3	3.2	0.48
O=S1(=O)C=C(Sc2nnc(C3CCCCC3)o2)c2ccccc21	–	7 (≈ 2.44 µg/mL)	–	15	7.6	46 (≈ 16 µg/mL)	3	2.2	0.67
O=S1(=O)C=C(Sc2nnc(-c3ccccc3Cl)o2)c2ccccc21	–	6 (≈ 2.26 µg/mL)	–	25	7.2	167 (≈ 62.9 µg/mL)	4	1.2	0.23
Nc1ccc(-c2nnc(SC3=CS(=O)(=O)c4ccccc43)o2)cc1	–	33 (≈ 11.8 µg/mL)	–	24	13.8	> 179	4	4.5	1.01
O=S1(=O)C=C(Sc2nnc(-c3cccnc3)o2)c2ccccc21	–	4 (≈ 1.37 µg/mL)	–	14	6.3	4 (≈ 1.37 µg/mL)	4	2.6	0.59
CC(=O)Nc1ccc(-c2nnc(SC3=CS(=O)(=O)c4ccccc43)o2)cc1	–	> 160	–	31	20.4	> 160	4	4.4	0.16
C[C@@H]1[C@H](O)[C@@H](C)/C=C/C=C/C=C/C=C/C=C/C=C/C=C/[C@H](O[C@@H]2O[C@H](C)[C@@H](O)[C@H](N)[C@@H]2O)C[C@@H]2O[C@](O)(C[C@@H](O)C[C@@H](O)[C@H](O)CC[C@@H](O)C[C@@H](O)CC(=O)O[C@H]1C)C[C@H](O)[C@H]2C(=O)O [AMPHOTERICIN B]	–	0.25 (≈ 0.231 µg/mL)	–	–	–	0.18 (≈ 0.166 µg/mL)	–	–	–
OC(Cn1cncn1)(Cn1cncn1)c1ccc(F)cc1F [FLUCONAZOLE]	–	0.3 (≈ 0.0919 µg/mL)	–	–	–	8 (≈ 2.45 µg/mL)	–	–	–
COc1c(C)c2c(c(O)c1C/C=C(\C)CCC(=O)O)C(=O)OC2 [MYCOPHENOLIC ACID]	–	–	–	–	0.26	–	–	–	0.12
